According to ChEMBL document CHEMBL4373675, “Derivatisation of parthenolide to address chemoresistant chronic lymphocytic leukaemia” (Medchemcomm, 2019):
Calls of active or inactive are those of the source. The rule behind the calls is not given here.

Tests used:
[1] = Half life in aqueous solution at pH 7.4; assay type: physicochemical
[2] = Intrinsic clearance in mouse hepatocytes assessed as per million cells; assay type: ADME, cell-based, Hepatocyte; conditions: read-out: CLH
In short: (§1)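 Metabolic stability was measured in mouse hepatocytes. Intrinsic clearance is given in µL min⁻¹ per million cells, alongside half-life in min.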

[3] = Half life in mouse hepatocytes; assay type: ADME, cell-based, Hepatocyte; in short: as §1
[4] = Permeability across apical to basolateral side in human Caco2 cells; assay type: ADME, cell-based; conditions: Caco-2
In short: (§2)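 Permeability was measured in a Caco-2 monolayer at pH 7.4 in both the apical-to-basolateral and basolateral-to-apical directions. Results are given as mean apparent permeability (Papp, 10⁻⁶ cm s⁻¹), and efflux ratio was derived from the two directions.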

[5] = Permeability across basolateral to apical side in human Caco2 cells; assay type: ADME, cell-based; conditions: Caco-2; in short: as §2
[6] = Volume of distribution at steady state in mouse at 1 mg/kg, iv; assay type: ADME, organism-based; conditions: in vivo, read-out: Vdss
[7] = AUC (0 to infinity) in mouse at 1 mg/kg, iv; assay type: ADME, organism-based; parameters: dose 1 mg/kg, route intravenous, time infinity; conditions: in vivo
[8] = Tmax in mouse at 10 mg/kg, po; assay type: ADME, organism-based; conditions: in vivo
[9] = Oral bioavailability in mouse at 10 mg/kg; assay type: ADME, organism-based; conditions: in vivo
[10] = AUC in mouse at 10 mg/kg, po; assay type: ADME, organism-based; conditions: in vivo
MEC1 = experiment: Antiproliferative activity against human MEC1 cells assessed as cell death in presence of ROS scavenger N-acetyl-L-cysteine by alamar blue assay; assay type: functional, cell-based
In short: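 MEC1 CLL cells (ATCC; carry mutated p53) were pretreated with N-acetylcysteine and then exposed to compound across a concentration series. Viability was read by alamarBlue, and EC50 was taken from concentration-activity plots.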

half-life [1] | hepatocyte CLint [2] | half-life [3] | Papp A→B [4] | Papp B→A [5] | Vd [6] | AUC(0-inf) [7] | Tmax [8] | bioavailability [9] | AUC(0-inf) [10] | SMILES | Activity (MEC1)
> 2 h | 22 µL/min/1e6 cells | 1.08 h | 15.9 ×10⁻⁶ cm/s | 16.2 ×10⁻⁶ cm/s | 11.6 L/kg | 80.5 ng·h/mL | 0.5 h | 95.8% | 711 ng·h/mL | C/C1=C/CC[C@@]2(C)O[C@@H]2[C@H]2OC(=O)[C@@H](CN3CCCC3)[C@@H]2CC1 | 
 | 22 µL/min/1e6 cells |  |  |  |  | 289 ng·h/mL |  |  | 1700 ng·h/mL | C/C1=C\CC[C@@]2(C)O[C@@H]2[C@H]2OC(=O)[C@@H](CN3CCC(c4cc(O)nc(C)n4)CC3)[C@@H]2CC1 | inactive
 | 16 µL/min/1e6 cells |  |  |  |  |  |  |  |  | C/C1=C\CC[C@@]2(C)O[C@@H]2[C@H]2OC(=O)[C@@H](CN[C@@H](Cc3ccccc3)C(=O)O)[C@@H]2CC1 | 
